In brackets after ≈: the same amount, converted by molar mass.
What was measured:
Streptococcus pyogenes [1] = experiment: In vitro antimicrobial activity against Streptococcus pyogenes C203; assay type: functional
Streptococcus pyogenes [2] = experiment: Activity against Streptococcus pyogenes C203 when administered orally; assay type: functional; details: po
Summary of the method: (§1)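 Mouse protection test: infected mice were dosed twice, at 1 and 5 h postinfection, either subcutaneously or orally. […] The result is expressed as ED50 in mg/kg × 2.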

[3] = test system: Bacteroides thetaiotaomicron; experiment: In vitro antimicrobial activity against anaerobic bacteria bacteroides thetaiotaomicron 1438; assay type: functional
Streptococcus [4] = experiment: In vitro antimicrobial activity against aerobic bacteria Streptococcus C 24
Streptococcus pneumoniae [5] = experiment: In vitro antimicrobial activity against aerobic bacteria Streptococcus pneumoniae B1-438; assay type: functional, streptococcus pneum
Phocaeicola vulgatus = experiment: In vitro antimicrobial activity against anaerobic bacteria bacteroides vulgatus 1211; assay type: functional
Streptococcus [6] = experiment: In vitro antimicrobial activity against aerobic bacteria Streptococcus D 9960
Staphylococcus aureus [7] = experiment: In vitro antimicrobial activity against aerobic bacteria Staphylococcus aureus V135; assay type: functional
Collinsella aerofaciens = experiment: In vitro antimicrobial activity against anaerobic bacteria eubacterium aerofaciens 1235; assay type: functional
Anaerococcus prevotii = experiment: In vitro antimicrobial activity against anaerobic bacteria peptococcus prevoti 1281; assay type: functional
Streptococcus pyogenes [8] = experiment: In vivo pyogenes C203 when administered sc; assay type: functional
Enterococcus faecium = experiment: In vitro antimicrobial activity against Streptococcus faecium X66; assay type: functional, streptococcus fae-cium
Streptococcus pneumoniae [9] = experiment: In vivo effective dose against experimental infections in mice Streptococcus pneumoniae park when administered orally; assay type: functional; details: po
Haemophilus influenzae [10] = experiment: In vitro antimicrobial activity against aerobic bacteria Haemophilus influenzae 465; assay type: functional
Streptococcus [11] = experiment: In vitro antimicrobial activity against aerobic bacteria Streptococcus D 2041
Cutibacterium acnes = experiment: In vitro antimicrobial activity against anaerobic bacteria propionibacterium acnes 79; assay type: functional
Haemophilus influenzae [12] = experiment: In vitro antimicrobial activity against aerobic bacteria Haemophilus influenzae 76; assay type: functional
Clostridioides difficile = experiment: In vitro antimicrobial activity against anaerobic bacteria Clostridium difficile 2994; assay type: functional
[13] = test system: Staphylococcus epidermidis; experiment: In vitro antimicrobial activity against Staphylococcus epidermidis EPI1; assay type: functional
Staphylococcus aureus [14] = experiment: In vitro antimicrobial activity against Staphylococcus aureus X1; assay type: functional
Streptococcus pneumoniae [15] = experiment: In vivo effective dose against experimental infections in mice Streptococcus pneumoniae park when administered sc; assay type: functional
Staphylococcus aureus [16] = experiment: In vivo effective dose against experimental infections in mice Staphylococcus aureus X1 when administered orally; assay type: functional; details: po
Bacteroides fragilis [17] = experiment: In vitro antimicrobial activity against anaerobic bacteria bacteroides fragilis 1936B,; assay type: functional
Bacteroides fragilis [18] = experiment: In vitro antimicrobial activity against anaerobic bacteria bacteroides fragilis 111; assay type: functional
Clostridium perfringens = experiment: In vitro antimicrobial activity against anaerobic bacteria clostridium perfringens 81,; assay type: functional
Clostridium septicum = experiment: In vitro antimicrobial activity against anaerobic bacteria clostridium septicum 1128; assay type: functional
Streptococcus pyogenes [19] = experiment: In vivo activity against experimental infections in rodent caused by Streptococcus pyogenes C203 when administered orally; assay type: functional; details: po
[20] = test system: Peptoniphilus asaccharolyticus; experiment: In vitro antimicrobial activity against anaerobic bacteria peptococcus asaccharolyticus 1302; assay type: functional
[21] = test system: Fusobacterium necrophorum; experiment: In vitro antimicrobial activity against anaerobic bacteria usobacterium necrophorum 6054A; assay type: functional
Streptococcus [22] = experiment: In vitro antimicrobial activity against aerobic bacteria Streptococcus G Kruder
Staphylococcus aureus [23] = experiment: In vitro antimicrobial activity against aerobic bacteria Staphylococcus aureus X400; assay type: functional
Staphylococcus aureus [24] = experiment: In vitro antimicrobial activity against aerobic bacteria Staphylococcus aureus V140,; assay type: functional
[25] = test system: Prevotella melaninogenica; experiment: In vitro antimicrobial activity against anaerobic bacteria bacteroides melaninogenicus 1856,; assay type: functional
Fusobacterium = experiment: In vitro antimicrobial activity against anaerobic bacteria fusobacterium symbiosum 1470; assay type: functional
Staphylococcus aureus [26] = experiment: In vivo effective dose against experimental infections in mice Staphylococcus aureus X1 when administered sc; assay type: functional
Staphylococcus aureus [27] = experiment: In vitro antimicrobial activity against aerobic bacteria Staphylococcus aureus V41; assay type: functional
[28] = test system: Prevotella melaninogenica; experiment: In vitro antimicrobial activity against anaerobic bacteria bacteroides melaninogenicus 2736; assay type: functional
Streptococcus pneumoniae [29] = experiment: In vitro antimicrobial activity against Streptococcus pneumoniae; assay type: functional
[30] = test system: Staphylococcus epidermidis; experiment: In vitro antimicrobial activity against aerobic bacteria Streptococcus epi 222; assay type: functional
Bacteroides fragilis [31] = experiment: In vitro antimicrobial activity against anaerobic bacteria bacteroides fragilis 1877; assay type: functional
Streptococcus sanguinis = experiment: In vitro antimicrobial activity against aerobic bacteria Streptococcus sanguis MX132; assay type: functional
[32] = In vitro antimicrobial activity against anaerobic bacteria peptostreptococcus intermedius 1264; assay type: functional
[33] = test system: Haemophilus parainfluenzae; experiment: In vitro antimicrobial activity against aerobic bacteria Haemophilus parainfluenzae 9796; assay type: functional
Haemophilus influenzae [34] = experiment: In vitro antimicrobial activity against aerobic bacteria Haemophilus influenzae MX366,; assay type: functional
Staphylococcus aureus [35] = experiment: In vitro antimicrobial activity against aerobic bacteria Staphylococcus aureus 513E; assay type: functional
Streptococcus pyogenes [36] = experiment: Activity against Streptococcus pyogenes C203 when administered sc; assay type: functional; summary of the method: as §1
Streptococcus [37] = experiment: In vitro antimicrobial activity against aerobic bacteria Streptococcus B 5; assay type: functional
Eikenella corrodens = experiment: In vitro antimicrobial activity against anaerobic bacteria bacteroides corrodens 1874; assay type: functional
Chlamydia trachomatis = experiment: In vitro antimicrobial activity against chlamydia trachomatis.; assay type: functional
[38] = test system: Peptostreptococcus anaerobius; experiment: In vitro antimicrobial activity against anaerobic bacteria peptostreptococcus anaerobius 1428,; assay type: functional
[39] = test system: Staphylococcus epidermidis; experiment: In vitro antimicrobial activity against aerobic bacteria Streptococcus epi 270; assay type: functional
Streptococcus [40] = experiment: In vitro antimicrobial activity against aerobic bacteria Streptococcus D 8043
Streptococcus viridans = experiment: In vitro antimicrobial activity against aerobic bacteria Streptococcus viridans 9943; assay type: functional
Streptococcus [41] = experiment: In vitro antimicrobial activity against aerobic bacteria Streptococcus B 8
Haemophilus influenzae [42] = experiment: In vitro antimicrobial activity against Haemophilus influenzae.; assay type: functional

## CC[C@H]1OC(=O)C[C@@H](O)[C@H](C)[C@@H](O[C@@H]2O[C@H](C)[C@@H](O)[C@H](N(C)C)[C@H]2O)[C@@H](CC=O)C[C@@H](C)C(=O)/C=C/C(C)=C/[C@@H]1CO[C@@H]1O[C@H](C)[C@@H](O)[C@@H](OC)[C@H]1OC
Streptococcus pyogenes [1]
  MIC: 0.25 µg/mL (≈ 0.324 µM)
Streptococcus pyogenes [2]
  ED50: 0.8 mg/kg
[3]
  MIC: 2 µg/mL (≈ 2.59 µM)
Streptococcus [4]
  MIC: 0.5 µg/mL (≈ 0.648 µM)
Streptococcus pneumoniae [5]
  MIC: > 128 µg/mL
Phocaeicola vulgatus
  MIC: 8 µg/mL (≈ 10.4 µM)
Streptococcus [6]
  MIC: 1 µg/mL (≈ 1.3 µM)
Staphylococcus aureus [7]
  MIC: 1 µg/mL (≈ 1.3 µM)
Collinsella aerofaciens
  MIC: 0.12 µg/mL (≈ 0.155 µM)
Anaerococcus prevotii
  MIC: 4 µg/mL (≈ 5.18 µM)
Streptococcus pyogenes [8]
  ED50: 1.4 mg/kg
Enterococcus faecium
  MIC: 4 µg/mL (≈ 5.18 µM)
Streptococcus pneumoniae [9]
  ED50: > 100 mg/kg
Haemophilus influenzae [10]
  MIC: 16 µg/mL (≈ 20.7 µM)
Streptococcus [11]
  MIC: 0.5 µg/mL (≈ 0.648 µM)
Cutibacterium acnes
  MIC: 2 µg/mL (≈ 2.59 µM)
Haemophilus influenzae [12]
  MIC: 8 µg/mL (≈ 10.4 µM)
Clostridioides difficile
  MIC: 0.25 µg/mL (≈ 0.324 µM)
[13]
  MIC: 0.5 µg/mL (≈ 0.648 µM)
Staphylococcus aureus [14]
  MIC: 0.5 µg/mL (≈ 0.648 µM)
Streptococcus pneumoniae [15]
  ED50: > 10 mg/kg
Staphylococcus aureus [16]
  ED50: > 100 mg/kg
Bacteroides fragilis [17]
  MIC: 8 µg/mL (≈ 10.4 µM)
Bacteroides fragilis [18]
  MIC: 8 µg/mL (≈ 10.4 µM)
Clostridium perfringens
  MIC: 0.25 µg/mL (≈ 0.324 µM)
Clostridium septicum
  MIC: 2 µg/mL (≈ 2.59 µM)
Streptococcus pyogenes [19]
  ED50: 84 mg/kg
[20]
  MIC: 8 µg/mL (≈ 10.4 µM)
[21]
  MIC: 1 µg/mL (≈ 1.3 µM)
Streptococcus [22]
  MIC: 0.25 µg/mL (≈ 0.324 µM)
Staphylococcus aureus [23]
  MIC: 1 µg/mL (≈ 1.3 µM)
Staphylococcus aureus [24]
  MIC: 1 µg/mL (≈ 1.3 µM)
[25]
  MIC: 8 µg/mL (≈ 10.4 µM)
Fusobacterium
  MIC: 2 µg/mL (≈ 2.59 µM)
Staphylococcus aureus [26]
  ED50: 3.9 mg/kg
Staphylococcus aureus [27]
  MIC: 1 µg/mL (≈ 1.3 µM)
[28]
  MIC: 16 µg/mL (≈ 20.7 µM)
Streptococcus pneumoniae [29]
  MIC: 0.25 µg/mL (≈ 0.324 µM)
[30]
  MIC: 0.25 µg/mL (≈ 0.324 µM)
Bacteroides fragilis [31]
  MIC: 8 µg/mL (≈ 10.4 µM)
Streptococcus sanguinis
  MIC: 0.5 µg/mL (≈ 0.648 µM)
[32]
  MIC: 16 µg/mL (≈ 20.7 µM)
[33]
  MIC: 8 µg/mL (≈ 10.4 µM)
Haemophilus influenzae [34]
  MIC: 32 µg/mL (≈ 41.5 µM)
Staphylococcus aureus [35]
  MIC: 1 µg/mL (≈ 1.3 µM)
Streptococcus pyogenes [36]
  ED50: 0.25 mg/kg
Streptococcus [37]
  MIC: 0.5 µg/mL (≈ 0.648 µM)
Eikenella corrodens
  MIC: 8 µg/mL (≈ 10.4 µM)
Chlamydia trachomatis
  MIC: 0.5 µg/mL (≈ 0.648 µM)
[38]
  MIC: 4 µg/mL (≈ 5.18 µM)
[39]
  MIC: > 128 µg/mL
Streptococcus [40]
  MIC: 0.5 µg/mL (≈ 0.648 µM)
Streptococcus viridans
  MIC: > 128 µg/mL
Streptococcus [41]
  MIC: 0.5 µg/mL (≈ 0.648 µM)
Haemophilus influenzae [42]
  MIC: 4 µg/mL (≈ 5.18 µM)
